From ChEMBL document CHEMBL5104210, “Discovery of antipsychotic loxapine derivatives against intracellular multidrug-resistant bacteria” (RSC Med Chem, 2022)
Activity calls are given as the source filed them. The calls are words filed in the database; no cut-off is given here.

How the values were obtained:
Salmonella typhimurium [1] = assay: Antibacterial activity against intracellular multidrug-resistant Salmonella typhimurium ATCC14028 infected in mouse RAW264.7 cells assessed as reduction in intracellular bacterial survival level by RFP staining based high-content image analysis; type: functional, organism-based, Salmonella enterica subsp. enterica serovar Typhimurium; conditions: Salmonella enterica, ATCC14028, RAW264.7
In short: (§1)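 RAW264.7 cells were seeded for 20 h, then infected for 1 h at MOI 50 with RFP-expressing bacteria (2 h subculture, OD600 0.6 ≈ 1×10^8 CFU/mL). Gentamicin 100 mg/L was given for 1 h, then compound plus 20 mg/L gentamicin for 24 h. Cells were stained with CellTracker Green, fixed, and stained with DAPI. Whole-well high-content imaging gave intracellular RFP intensity for EC50 and DAPI nuclei counts for CC50.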

[2] = Cytotoxicity against mouse RAW264.7 cells assessed as reduction in number of cells by DAPI staining based high-content image analysis; type: toxicity, cell-based
In short: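 RAW264.7 seeded 20 h, infected 1 h with RFP-expressing S. Typhimurium (MOI 50), 100 mg/L gentamicin 1 h, then compound with 20 mg/L gentamicin 24 h. Cells stained with CellTracker Green, fixed in 3.7% formaldehyde, DAPI 0.2 mg/L. Whole-well high-content imaging at 10×; viable cells counted as DAPI-stained nuclei; CC50 calculated.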

[3] = Selectivity ratio of CC50 for cytotoxicity against mouse RAW264.7 cells to EC50 for antibacterial activity against intracellular multidrug-resistant Salmonella typhimurium ATCC14028 infected in mouse RAW264.7 cells; type: toxicity, cell-based; conditions: read-out: Ratio CC50/EC50; in short: as §1
Staphylococcus aureus = assay: Antibacterial activity against methicillin-resistant Staphylococcus aureus USA 300 infected in mouse RAW264.7 cells assessed as reduction in number of viable intracellular bacteria incubated for 24 hrs by CFU assay; type: functional, organism-based; conditions: USA 300, RAW264.7, 24 h
In short: (§2)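 Bacteria were subcultured 1:100 from overnight LB cultures for 2 h at 37°C and resuspended in PBS to OD600 0.6. Host cells in 6-well plates were infected at MOI 25 for 1 h, treated with 100 mg/L gentamicin for 1 h, then given compound plus 20 mg/L gentamicin for 24 h. Cells were lysed in 0.1% Triton X-100, and lysates were serially diluted and plated on LB agar (37°C, 18 h) for CFU counts.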

Salmonella typhimurium [4] = assay: Antibacterial activity against intracellular multidrug-resistant Salmonella typhimurium ATCC14028 infected in human monocytic THP-1 cells assessed as reduction in viability of intracellular bacteria incubated for 24 hrs in presence of gentamicin by CFU assay; type: functional, organism-based, Salmonella enterica subsp. enterica serovar Typhimurium; conditions: Salmonella enterica, ATCC14028, THP-1, 24 h; in short: as §2
Salmonella typhimurium [5] = assay: Antibacterial activity against intracellular ciprofloxacin-resistant Salmonella typhimurium NL10 infected in mouse RAW264.7 cells assessed as reduction in number of intracellular bacteria incubated for 24 hrs in presence of gentamycin by CFU assay; type: functional, organism-based, Salmonella enterica subsp. enterica serovar Typhimurium; conditions: Salmonella enterica, NL10, RAW264.7, 24 h; in short: as §2
Salmonella typhimurium [6] = assay: Antibacterial activity against intracellular multidrug-resistant Salmonella typhimurium ATCC14028 infected in human Intestine 407 cells assessed as reduction in viability of intracellular bacteria incubated for 24 hrs in presence of gentamicin by CFU assay; type: functional, organism-based, Salmonella enterica subsp. enterica serovar Typhimurium; conditions: Salmonella enterica, ATCC14028, Intestine 407, 24 h; in short: as §2
[7] = Cytotoxicity against human Intestine 407 cells assessed as reduction in cell viability in presence of gentamicin and measured after 24 hrs by MTT assay; type: toxicity, cell-based
In short: (§3)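 Cells were seeded and grown 20 h, then given test compound for 24 h. Media were DMEM + 10% heat-inactivated FBS (RAW264.7, J774.1, INT-407), RPMI 1640 + 10% FBS (THP-1) and McCoy's 5A + 10% FBS (HT-29, HCT-116), at 37°C and 5% CO2. MTT was added at 0.5 g/L for 1 h, formazan dissolved in DMSO, and A570 read. CC50 was calculated by curve fitting.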

Salmonella typhimurium [8] = assay: Antibacterial activity against intracellular multidrug-resistant clinical isolate Salmonella typhimurium CGC18 infected in mouse RAW264.7 cells assessed as reduction in number of intracellular bacteria incubated for 24 hrs in presence of gentamycin by CFU assay; type: functional, organism-based, Salmonella enterica subsp. enterica serovar Typhimurium; conditions: Salmonella enterica, CGC18, RAW264.7, 24 h; in short: as §2
Salmonella typhi = assay: Antibacterial activity against Salmonella typhi infected in mouse RAW264.7 cells assessed as reduction in number of viable intracellular bacteria incubated for 24 hrs by CFU assay; type: functional, organism-based, Salmonella enterica subsp. enterica serovar Typhi; conditions: Salmonella enterica, RAW264.7, 24 h; in short: as §2
[9] = Cytotoxicity against mouse RAW264.7 cells assessed as reduction in cell viability measured after 24 hrs by MTT assay; type: toxicity, cell-based; in short: as §3
Salmonella typhimurium [10] = assay: Antibacterial activity against intracellular multidrug-resistant Salmonella typhimurium ATCC14028 infected in mouse RAW264.7 cells assessed as reduction in number of intracellular bacteria incubated for 24 hrs in presence of gentamycin by CFU assay; type: functional, organism-based, Salmonella enterica subsp. enterica serovar Typhimurium; conditions: Salmonella enterica, ATCC14028, RAW264.7, 24 h; in short: as §2
Salmonella typhimurium [11] = assay: Antibacterial activity against intracellular multidrug-resistant Salmonella typhimurium ATCC14028 infected in PMA induced human macrophagic THP-1 cells assessed as reduction in viability of intracellular bacteria incubated for 24 hrs in presence of gentamicin by CFU assay; type: functional, organism-based, Salmonella enterica subsp. enterica serovar Typhimurium; conditions: Salmonella enterica, ATCC14028, THP-1, 24 h; in short: as §2
Salmonella typhimurium [12] = assay: Antibacterial activity against intracellular multidrug-resistant Salmonella typhimurium ATCC14028 infected in human HT-29 cells assessed as reduction in viability of intracellular bacteria incubated for 24 hrs in presence of gentamicin by CFU assay; type: functional, organism-based, Salmonella enterica subsp. enterica serovar Typhimurium; conditions: Salmonella enterica, ATCC14028, HT-29, 24 h; in short: as §2
Salmonella typhimurium [13] = assay: Antibacterial activity against intracellular multidrug-resistant Salmonella typhimurium ATCC14028 infected in human HCT-116 cells assessed as reduction in viability of intracellular bacteria incubated for 24 hrs in presence of gentamicin by CFU assay; type: functional, organism-based, Salmonella enterica subsp. enterica serovar Typhimurium; conditions: Salmonella enterica, ATCC14028, HCT-116, 24 h; in short: as §2
[14] = Cytotoxicity against human HT-29 cells assessed as reduction in cell viability in presence of gentamicin and measured after 24 hrs by MTT assay; type: toxicity, cell-based; in short: as §3
Listeria monocytogenes = assay: Antibacterial activity against Listeria monocytogenes infected in mouse RAW264.7 cells assessed as reduction in number of viable intracellular bacteria incubated for 24 hrs by CFU assay; type: functional, organism-based; conditions: RAW264.7, 24 h
In short: (§4)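 RAW264.7 macrophages in DMEM + 10% heat-inactivated FBS infected 1 h at MOI 25 with bacteria (overnight LB culture diluted 1:100, grown 2 h at 37°C, resuspended in PBS to OD600 0.6). Washed, 100 mg/L gentamicin 1 h, then compound plus 20 mg/L gentamicin for 24 h. Lysed in 0.1% Triton X-100/PBS 10 min at 37°C, lysates serially diluted onto LB agar, colonies counted after 18 h at 37°C.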

[15] = Cytotoxicity against human HCT-116 cells assessed as reduction in cell viability in presence of gentamicin and measured after 24 hrs by MTT assay; type: toxicity, cell-based; in short: as §3
[16] = Cytotoxicity against PMA induced human macrophagic THP-1 cells assessed as reduction in cell viability in presence of gentamicin and measured after 24 hrs by MTT assay; type: toxicity, cell-based; conditions: PMA induced macrophagic THP-1 cells; in short: as §3
Yersinia enterocolitica = assay: Antibacterial activity against Yersinia enterocolitica infected in mouse RAW264.7 cells assessed as reduction in number of viable intracellular bacteria incubated for 24 hrs by CFU assay; type: functional, organism-based; conditions: RAW264.7, 24 h; in short: as §4
Salmonella typhimurium [17] = assay: Antibacterial activity against intracellular multidrug-resistant Salmonella typhimurium ATCC14028 infected in mouse J774.1 cells assessed as reduction in viability of intracellular bacteria incubated for 24 hrs in presence of gentamicin by CFU assay; type: functional, organism-based, Salmonella enterica subsp. enterica serovar Typhimurium; conditions: Salmonella enterica, ATCC14028, J774.1, 24 h; in short: as §2
[18] = Cytotoxicity against human monocytic THP-1 cells assessed as reduction in cell viability in presence of gentamicin and measured after 24 hrs by MTT assay; type: toxicity, cell-based; in short: as §3
[19] = Cytotoxicity against mouse J774.1 cells assessed as reduction in cell viability in presence of gentamicin and measured after 24 hrs by MTT assay; type: toxicity, cell-based; in short: as §3
[20] = target: D(2) dopamine receptor (Homo sapiens) (UniProt P14416); assay: Inhibition of isotope-labelled spiperone binding to recombinant dopamine D2 receptor (unknown origin)
In short: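 Human recombinant D2L receptor expressed in CHO cells (20 μg) incubated with increasing compound concentrations and 0.16 nM [3H]spiperone in Tris-HCl pH 7.4, 120 min at 25°C. Bound radioligand measured by filtration, washing and counting. Nonspecific binding defined with 10 μM haloperidol. Run as a contract service.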

D(2) dopamine receptor (Homo sapiens), sequence (P14416 whole entry): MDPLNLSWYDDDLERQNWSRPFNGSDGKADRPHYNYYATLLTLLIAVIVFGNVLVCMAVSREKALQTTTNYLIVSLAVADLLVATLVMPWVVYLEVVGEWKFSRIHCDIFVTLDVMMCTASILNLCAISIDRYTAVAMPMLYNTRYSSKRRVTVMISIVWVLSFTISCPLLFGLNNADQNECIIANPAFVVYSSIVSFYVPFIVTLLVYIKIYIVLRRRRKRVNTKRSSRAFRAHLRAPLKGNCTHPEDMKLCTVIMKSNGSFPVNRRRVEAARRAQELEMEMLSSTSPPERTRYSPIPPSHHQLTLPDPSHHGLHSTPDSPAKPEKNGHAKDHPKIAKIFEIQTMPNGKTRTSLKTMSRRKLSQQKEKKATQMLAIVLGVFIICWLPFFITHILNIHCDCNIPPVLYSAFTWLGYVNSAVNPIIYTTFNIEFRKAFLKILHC

| Structure (SMILES) | EC50 (Salmonella typhimurium [1]) [µM] | CC50 [2] [µM] | selectivity ratio [3] | further results |
| --- | --- | --- | --- | --- |
| CCC(CC)NC1=Nc2ccccc2Oc2ccc(Cl)cc21 | 28.5 | 72.8 | 2.6 | – |
| Fc1ccc(CCNC2=Nc3ccccc3Oc3ccc(Cl)cc32)cc1 | 45.2 | > 90 | > 2 | – |
| Clc1ccc2c(c1)C(NCC1CC1)=Nc1ccccc1O2 | 44 | 80.3 | 1.8 | – |
| CCCNC1=Nc2ccccc2Oc2ccc(Cl)cc21 | 56 | 112 | 2 | – |
| NCC(=O)Nc1ccc(-n2nc(C(F)(F)F)cc2-c2ccc3c(ccc4ccccc43)c2)cc1 [AR-12] | – | 7.7 | – | – |
| O=C(CNC1=Nc2ccccc2Oc2ccc(Cl)cc21)N1CCCC1 | > 90 | > 90 | – | – |
| Clc1ccc2c(c1)C(NCCc1cccnc1)=Nc1ccccc1O2 | 38.2 | 74 | 1.9 | – |
| Clc1ccc2c(c1)C(NCCN1CCNCC1)=Nc1ccccc1O2 | 0.39 | 23.4 | 60 | EC50 (Staphylococcus aureus): 1.73 µM; EC50 (Salmonella typhimurium [4]): 1.78 µM; EC50 (Salmonella typhimurium [5]): 0.64 µM; EC50 (Salmonella typhimurium [6]): 3 µM; CC50 at 24 h [7]: 40.5 µM; EC50 (Salmonella typhimurium [8]): 0.63 µM; EC50 (Salmonella typhi): 0.28 µM; CC50 at 24 h [9]: 20.7 µM; EC50 (Salmonella typhimurium [10]): 0.24 µM; EC50 (Salmonella typhimurium [11]): 0.22 µM; EC50 (Salmonella typhimurium [12]): 4.05 µM; EC50 (Salmonella typhimurium [13]): 2.47 µM; CC50 at 24 h [14]: 32.5 µM; EC50 (Listeria monocytogenes): 1.51 µM; CC50 at 24 h [15]: 41 µM; CC50 at 24 h [16]: 30.3 µM; EC50 (Yersinia enterocolitica): 0.83 µM; EC50 (Salmonella typhimurium [17]): 0.22 µM; CC50 at 24 h [18]: 28.4 µM; CC50 at 24 h [19]: 15.4 µM |
| Clc1ccc2c(c1)C(N1CCNCC1)=Nc1ccccc1O2 [AMOXAPINE] | 7.25 | 107 | 14.8 | inhibition [20]: Active |
| Clc1ccc2c(c1)C(NCCN1CCCC1)=Nc1ccccc1O2 | 4.89 | 26.6 | 5.4 | – |
| Clc1ccc2c(c1)C(NCCc1ccccc1)=Nc1ccccc1O2 | 21.2 | 56.3 | 2.7 | – |
| Clc1ccc2c(c1)C(NCCc1ccc(Cl)c(Cl)c1)=Nc1ccccc1O2 | 31.1 | 82.7 | 2.7 | – |
| O=C1CCCN1CCCNC1=Nc2ccccc2Oc2ccc(Cl)cc21 | > 90 | > 90 | – | – |
